Compound activity: PubChem, Broad Institute
In the library only some 3% were active in any assay of this set; here they are far more common.
Glyco luc inh – N-linked glycosylation inhibition; D54 ERlucT glycosylation luciferase reporter, 24 h; percent of 100 nM tunicamycin response; reporter increase, % at 12.5 µM; actives 0.23% (n = 360,000); AID 588692;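 active = mean luciferase reporter signal, scaled so untreated is 0 and the glycosylation-blocking control 100, at or above a set limit in every replicate; inconclusive = mean reaches the limit but not every replicate does; inactive = mean below the limit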;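 note: luciferase carries N-glycosylation sites so blocking glycosylation raises the light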
PfHsp90 yeast 2 – reduces growth (ATP signal) of yeast expressing P. falciparum Hsp90. inhibition, % at 9.4 µM. S. cerevisiae expressing PfHsp90, BacTiter-Glo ATP, 48 h; yeast lacking PDR1 and PDR3 efflux regulators. actives 0.32% (n = 310,000);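 active = every replicate shows inhibition above about 80%, whatever the replicate mean, limit read from the data; inconclusive = mean inhibition reaches the set limit but some replicate falls short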
T cruzi inh – blocks replication of Trypanosoma cruzi; T. cruzi beta-gal in NIH3T3, luminescence, 90 h; inhibition, % (no concentration beside the values); actives 1.4% (n = 300,000);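 active = mean inhibition across valid replicates above about 55%, limit read from the data; inconclusive = mean below that limit but half or more replicates reach it; inactive = mean below it, under half of replicates reach it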;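 note: signal also drops with host cell toxicity which is not excluded here; higher percent means less beta-gal luminescence so fewer parasites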
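System: mouse NIH/3T3 fibroblasts infected with β-gal-expressing T. cruzi Tulahuen C4 / Input: NIH/3T3 cells, 5,000 per well / Buffer or medium: Low-serum DMEM with 2% FBS / Probe or stimulus: 5000 reporter trypomastigotes per well / Schedule: ≥90 h infection period, 3 h prior cell attachment / Measured by: GalScreen luminescence, 60 min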
PvdQ acylase – P. aeruginosa PvdQ acylase inhibition; purified PvdQ acylase, fluorescence plate reader; inhibition, % at 10 µM; actives 0.063% (n = 340,000); in the data active = inhibition above about 30%, passing the limit was not always enough; inconclusive = no clear call, values can overlap the other calls
HSF-1 act – increases HSF-1 driven luciferase reporter signal | activation, % at 9 µM | NIH3T3-HGL HSF-1 luciferase reporter, MG132, 8 h; 100% = twice DMSO control signal | AID 504408 | actives 1.7% (n = 300,000);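 active = mean replicate activation of at least 50% with a set share of replicates each reaching 50%; inconclusive = only one of those two conditions met; inactive = mean below 50% and too few replicates reaching it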
CaV13 ICDI inh – Disruptors of the CACNA1D IQ motif to Ca2+-dependent inactivation inhibitor domain association, primary screening, Förster resonance energy transfer in intact living …; HEK cells, CFP/YFP FRET ICDI-IQ, plate reader, 10 min; percent FRET-ratio fall versus neutral wells; inhibition, % at 12.3 µM; actives 0.098% (n = 340,000); AID 743397;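 active = mean replicate inhibition of at least 30% and at least 1% of replicates passing that level; inconclusive = only one of the two criteria is met; inactive = neither criterion is met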
Of the large screens only hits and unclear results are named; the others gave an inactive call.

CCOC(=O)[C@]12CCC=C1N(Cc1ccc3c(c1)OCO3)C(=O)[C@H](CC(=O)NCC13CC4CC(CC(C4)C1)C3)C2	none (no result: Glyco luc inh, PfHsp90 yeast 2, T cruzi inh, PvdQ acylase, HSF-1 act)
O=S1(=O)N[C@H](Cc2ccccc2)COc2cccc(N3CCN(Cc4ccccc4F)CC3)c21	none (no result: Glyco luc inh, PfHsp90 yeast 2, T cruzi inh, PvdQ acylase, HSF-1 act)
O=C(/C=C/c1cccc(Cl)c1)OCC(=O)c1ccc[nH]1	none (no result: PfHsp90 yeast 2, T cruzi inh, PvdQ acylase, HSF-1 act)
C=CCN1C(=O)c2n[nH]c(COC)c2C1c1ccc(C)cc1 (centres undefined)	none (no result: Glyco luc inh, PfHsp90 yeast 2, T cruzi inh, PvdQ acylase, HSF-1 act)
COc1ccc(-n2c(=O)c3ccccc3c3ccccc3c2=O)cc1	none
Cn1c(=O)[nH]c(=O)c2c1nc(N(CCO)Cc1ccccc1)n2CCCc1ccccc1	Glyco luc inh 41
COc1cc(F)ccc1Oc1cccc2c1S(=O)(=O)N(C1CC1)C[C@@H](COCc1ccccc1)O2	none (no result: Glyco luc inh, PfHsp90 yeast 2, T cruzi inh, PvdQ acylase, HSF-1 act)
C=CCSc1nc2ccccc2n1C(=O)/C=C/c1cc(OC)c(OC)c(OC)c1	none
CCC(Sc1nc(N)c(NC(=O)c2ccc(OC)cc2)c(=O)[nH]1)C(=O)O (centres undefined)	CaV13 ICDI inh 66.7 (no result: PfHsp90 yeast 2)
O=C(Nc1ccccc1)Nc1ccc2c(c1)CCC2	none
CCCCCCCCN	none (no result: Glyco luc inh, PfHsp90 yeast 2, T cruzi inh, PvdQ acylase, HSF-1 act)
Cc1ccc(C(C(=O)NC2CCCC2)N2CCc3ccccc32)cc1 (centres undefined)	HSF-1 act 58
COc1cccc(C(=O)N/N=c2\sc3ccccc3n2C)c1	HSF-1 act 81.1
COc1ccc(-c2c(C)c3cc(O)ccc3oc2=O)cc1OC	HSF-1 act 66.9
COC(=O)C[C@@H]1C=C[C@H](NC(=O)Cc2ccccn2)[C@@H](CO)O1	none (no result: Glyco luc inh, PfHsp90 yeast 2, T cruzi inh, PvdQ acylase, HSF-1 act)
O=C1C2CCCCC2C(=O)N1Cc1ccccc1 (centres undefined)	HSF-1 act 68
Cc1sc(NC(=O)Cc2ccc3c(c2)OCO3)nc1-c1ccc2c(c1)CCN2C(=O)c1ccc(F)cc1	none
CCCn1c(NC(=O)c2ccc(Br)cc2)nc2ccccc21	none (no result: PfHsp90 yeast 2)
CCOC(=O)N1CCN(C(=O)C[C@@H]2C[C@@]3(C(=O)OCC)CCCC=C3N(CCC3=CCCCC3)C2=O)CC1	none (no result: Glyco luc inh, PfHsp90 yeast 2, T cruzi inh, PvdQ acylase, HSF-1 act)
N=c1c(-c2nc3ccccc3[nH]2)cc(C(=O)c2cccs2)nn1-c1ccccc1	T cruzi inh 72 (no result: PfHsp90 yeast 2, CaV13 ICDI inh)
CCCOc1ccc(NC(=O)OC2CCN(C)CC2)cc1	T cruzi inh 54.6
COc1cc(C(=O)N2CCCC(c3cc(C(=O)NCc4ccccc4)no3)C2)cc(OC)c1C (centres undefined)	none (no result: PfHsp90 yeast 2, T cruzi inh, PvdQ acylase, HSF-1 act)
CCOc1ccc(N2Cc3ccccc3C2)cc1	none
CCCCN(CC)CCNC(=S)Nc1ccc2nc(N3CCN(C)CC3)cc(C)c2c1	T cruzi inh 64
COc1ccc(C2=NN(c3ccc(C=O)cc3)C(c3ccccc3)C2)cc1 (centres undefined)	none (no result: Glyco luc inh, PfHsp90 yeast 2, PvdQ acylase, CaV13 ICDI inh)
O=C(C(=O)N1CCC(CNS(=O)(=O)c2cc(C(F)(F)F)cc(C(F)(F)F)c2)CC1)c1cccs1	none (no result: Glyco luc inh, PfHsp90 yeast 2, T cruzi inh, PvdQ acylase, HSF-1 act)
CC(C)C[C@@H](CNCC(=O)[C@H](Cc1ccccc1)NC(=O)c1[nH]cnc1C(=O)N[C@@H](C)CN)NC(=O)c1nc[nH]c1C(=O)N[C@@H](C)C(=O)O	none (no result: T cruzi inh, HSF-1 act)
O=C(NCCc1ccccc1)c1ccc2nc(-c3ccco3)c(-c3ccco3)nc2c1	none (no result: CaV13 ICDI inh)
Cc1ccc(C2NC(=O)c3n[nH]c(C(C)C)c32)cc1 (centres undefined)	none (no result: Glyco luc inh, PfHsp90 yeast 2, T cruzi inh, PvdQ acylase, HSF-1 act)
O=C1/C(=C\c2ccc([N+](=O)[O-])cc2)CCc2ccccc21	HSF-1 act 60.3
O=C(NC(=S)N(CCc1ccccc1)CCc1ccccc1)c1ccco1	HSF-1 act 68.3
COc1ccc(-c2cc(C(F)(F)F)n3ncc(C(=O)N4CCc5ccccc5C4)c3n2)cc1	T cruzi inh 63.1
OC(c1ccc(F)c(F)c1)c1nc(-c2cnc3ccccc3c2)cs1 (centres undefined)	none (no result: PfHsp90 yeast 2, T cruzi inh, PvdQ acylase, HSF-1 act)
Cc1ccccc1NC(=S)N1CCCC(c2nc3ccccc3[nH]2)C1 (centres undefined)	T cruzi inh 72
O=C(Nc1ccc2ccccc2c1)c1ccccc1F	HSF-1 act 56
Cc1ccc(CNC(=O)CS(=O)(=O)Cc2nc(-c3ccccc3F)oc2C)cc1	HSF-1 act 57
Cc1ccc(C(O)(C(=O)NN(C(=O)c2ccccc2)c2ccccc2)c2ccc(C)cc2)cc1	none
COC(=O)[C@]12C[C@H](CC(=O)NCc3cccc4ccccc34)C(=O)N(Cc3ccccc3)C1=C[C@H](C1CCCC1)O[C@@H]2C	none (no result: Glyco luc inh, PfHsp90 yeast 2, T cruzi inh, PvdQ acylase, HSF-1 act)
CSCCC(=O)N(C)CC1CCCN(CCc2cccc(C(F)(F)F)c2)C1 (centres undefined)	T cruzi inh 55
COc1cc2c(C#N)c(N3CCc4ccccc4C3)nc(N)c2c(N)n1	Glyco luc inh 26
CC(C)c1ccc(Oc2cccc3c2S(=O)(=O)N([C@H](C)c2ccccc2)C[C@@H](COCc2ccccc2)O3)cc1	none (no result: Glyco luc inh, PfHsp90 yeast 2, T cruzi inh, PvdQ acylase, HSF-1 act)
O=C(/C=N/NC(=O)c1ccccc1Br)c1ccccc1	HSF-1 act 59 (no result: PfHsp90 yeast 2)
O=C(CN(Cc1ccc(F)cc1)C(=O)CNS(=O)(=O)c1ccc(Cl)cc1)NCC1CCCO1 (centres undefined)	none
O=C(Nc1ccc(F)cc1)C1CC2CCC1C2 (centres undefined)	none
S=C(NCc1ccc(Cl)cc1)NC1CCN(Cc2ccccc2)CC1	T cruzi inh 59.9
COc1ccc(C2=Nn3c(nnc3-c3ccc(OC)cc3)SC2)cc1	Glyco luc inh 29
Cc1ccc(C(c2nnnn2C(C)(C)C)N(Cc2ccco2)Cc2cccs2)cc1 (centres undefined)	T cruzi inh 63.8
O=C(COC(=O)COc1cccc(Br)c1)Nc1c(Cl)cccc1Cl	HSF-1 act 54.2
CCOC(=O)c1c(NC(=O)Cn2cnc([N+](=O)[O-])n2)sc2c1CCC(C)C2 (centres undefined)	T cruzi inh 57 (no result: PfHsp90 yeast 2)
COc1cccc(OCc2cc(C(=O)N(Cc3nccn3C)C(C)C)no2)c1	none
O=C(COC(=O)C1CCC1)Nc1ccc(Oc2ccccc2)cc1	HSF-1 act 52.3 (no result: PfHsp90 yeast 2)
Nc1nonc1-n1nnc(C(=O)N/N=C/c2cc(Cl)ccc2O)c1CN1CCCCCC1	T cruzi inh 55.9
CC1(C)OC(=O)C2=C(CC(CCc3ccccc3)OC2c2ccc(Cl)c(Cl)c2)O1 (centres undefined)	none (no result: Glyco luc inh, PfHsp90 yeast 2, T cruzi inh, PvdQ acylase, HSF-1 act)
Oc1c(Cl)cc(Cl)cc1/C=N/NC(=S)NC1CC2C=CC1C2 (centres undefined)	HSF-1 act 52
COc1ccc(OC)c(Nc2c3c(nc4ccccc24)CCC3)c1	T cruzi inh 59
COc1ccc(COc2cc(-c3cccc(OC)c3)nc3ccc(NC(C)=O)cc23)cc1	T cruzi inh 68 (no result: PfHsp90 yeast 2)
O=C(Nc1ccncc1)c1cc2ccccc2cc1O	HSF-1 act 261
